# From ChEMBL document CHEMBL1134485, “Diguanidino and "reversed" diamidino 2,5-diarylfurans as antimicrobial agents” (2001)
# What was measured:
# Aspergillus fumigatus [1] = test: In vitro minimum fungicidal concentration required to inhibit Aspergillus fumigatus(MFC); assay type: functional
# Procedure, shortened: (§1)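 Mould MFC: 100 µL aliquots from macrodilution tubes (RPMI 1640/MOPS pH 7.0, 0.5 × 10³ to 2.5 × 10³ CFU/mL conidial inoculum, 30 °C, 48-72 h, drug 100 to 0.09 µg/mL) showing complete growth inhibition plated on Sabouraud agar; MFC taken as lowest drug concentration giving three or fewer colonies.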
# Aspergillus fumigatus [2] = test: Antimicrobial activity against Aspergillus fumigatus (MIC); assay type: functional
# Aspergillus fumigatus [3] = test: Minimum inhibitory concentration required to inhibit 100% inoculum of Aspergillus fumigatus 119.00; assay type: functional
# Aspergillus fumigatus [4] = test: Minimum inhibitory concentration required to inhibit 100% inoculum of Aspergillus fumigatus 153.90; assay type: functional
# Aspergillus fumigatus [5] = test: Minimum inhibitory concentration required to inhibit 100% inoculum of Aspergillus fumigatus 165.86; assay type: functional
# Aspergillus fumigatus [6] = test: Minimum inhibitory concentration required to inhibit 100% inoculum of Aspergillus fumigatus 168.95; assay type: functional
# Aspergillus fumigatus [7] = test: Minimum inhibitory concentration required to inhibit 100% inoculum of Aspergillus fumigatus 182.99; assay type: functional
# Aspergillus fumigatus [8] = test: Minimum inhibitory concentration required to inhibit 80% inoculum of Aspergillus fumigatus 119.00; assay type: functional
# Aspergillus fumigatus [9] = test: Minimum inhibitory concentration required to inhibit 80% inoculum of Aspergillus fumigatus 153.90; assay type: functional
# Aspergillus fumigatus [10] = test: Minimum inhibitory concentration required to inhibit 80% inoculum of Aspergillus fumigatus 165.86; assay type: functional
# Aspergillus fumigatus [11] = test: Minimum inhibitory concentration required to inhibit 80% inoculum of Aspergillus fumigatus 168.95; assay type: functional
# Aspergillus fumigatus [12] = test: Minimum inhibitory concentration required to inhibit 80% inoculum of Aspergillus fumigatus 182.99; assay type: functional
# Aspergillus fumigatus [13] = test: Minimum fungicidal concentration against Aspergillus fumigatus 168.95; assay type: functional; procedure, shortened: as §1
# Aspergillus fumigatus [14] = test: Minimum fungicidal concentration against Aspergillus fumigatus 182.99; assay type: functional; procedure, shortened: as §1
# Aspergillus flavus [15] = test: Minimum fungicidal concentration against Aspergillus flavus 107.96; assay type: functional; procedure, shortened: as §1
# Aspergillus flavus [16] = test: Minimum fungicidal concentration against Aspergillus flavus 141.88; assay type: functional; procedure, shortened: as §1
# Aspergillus flavus [17] = test: Minimum fungicidal concentration against Aspergillus flavus 194.99; assay type: functional; procedure, shortened: as §1
# Aspergillus fumigatus [18] = test: Minimum fungicidal concentration against Aspergillus fumigatus 119.00; assay type: functional; procedure, shortened: as §1
# Aspergillus fumigatus [19] = test: Minimum fungicidal concentration against Aspergillus fumigatus 153.90; assay type: functional; procedure, shortened: as §1
# Aspergillus fumigatus [20] = test: Minimum fungicidal concentration against Aspergillus fumigatus 165.86; assay type: functional; procedure, shortened: as §1
# Aspergillus flavus [21] = test: Minimum inhibitory concentration required to inhibit 100% inoculum of Aspergillus flavus 107.96; assay type: functional
# Aspergillus flavus [22] = test: Minimum inhibitory concentration required to inhibit 100% inoculum of Aspergillus flavus 141.88; assay type: functional
# Aspergillus flavus [23] = test: Minimum inhibitory concentration required to inhibit 100% inoculum of Aspergillus flavus 194.99; assay type: functional
# Aspergillus flavus [24] = test: Minimum inhibitory concentration required to inhibit 80% inoculum of Aspergillus flavus 107.96; assay type: functional
# Aspergillus flavus [25] = test: Minimum inhibitory concentration required to inhibit 80% inoculum of Aspergillus flavus 141.88; assay type: functional
# Aspergillus flavus [26] = test: Minimum inhibitory concentration required to inhibit 80% inoculum of Aspergillus flavus 194.99; assay type: functional
# Candida albicans [27] = test: In vitro minimum fungicidal concentration against Candida albicans.; assay type: functional
# Procedure, shortened: (§2)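 Yeast MFC: after broth macrodilution (RPMI 1640/MOPS pH 7.0, 0.5 × 10³ to 2.5 × 10³ CFU/mL, 35 °C, 48 h or 72 h for C. neoformans, drug 100 to 0.09 µg/mL), 100 µL from tubes with complete inhibition plated on Sabouraud agar; lowest concentration yielding three or fewer colonies recorded.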
# Candida albicans [28] = test: In vitro minimum inhibitory concentration against Candida albicans.; assay type: functional
# Candida albicans [29] = test: Minimum fungicidal concentration against Candida albicans 126.97; assay type: functional; procedure, shortened: as §2
# Candida albicans [30] = test: Minimum fungicidal concentration against Candida albicans 149.97; assay type: functional; procedure, shortened: as §2
# Candida albicans [31] = test: Minimum fungicidal concentration against Candida albicans 156.97; assay type: functional; procedure, shortened: as §2
# Candida albicans [32] = test: Minimum fungicidal concentration against Candida albicans 159.95; assay type: functional; procedure, shortened: as §2
# Candida albicans [33] = test: Minimum fungicidal concentration against Candida albicans A39; assay type: functional; procedure, shortened: as §2
# Candida albicans [34] = test: Minimum fungicidal concentration against Candida albicans 116.98; assay type: functional; procedure, shortened: as §2
# Candida albicans [35] = test: Minimum fungicidal concentration against Candida albicans 117.00; assay type: functional; procedure, shortened: as §2
# Candida albicans [36] = test: Minimum inhibitory concentration required to inhibit 80% inoculum of Candida albicans 149.97; assay type: functional
# Procedure, shortened: (§3)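 Broth macrodilution following NCCLS M27-T, drug dilutions 100 to 0.09 µg/mL, in RPMI 1640 with glutamine, no bicarbonate, buffered to pH 7.0 with 0.165 M MOPS. Inoculum grown at 35 °C, adjusted to 0.5 × 10³ to 2.5 × 10³ CFU/mL, incubated at 35 °C and read at 48 h. MIC80 is the lowest concentration giving […] visual turbidity relative to the growth-control tube.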
# Candida albicans [37] = test: Minimum inhibitory concentration required to inhibit 80% inoculum of Candida albicans 156.97; assay type: functional; procedure, shortened: as §3
# Candida albicans [38] = test: Minimum inhibitory concentration required to inhibit 80% inoculum of Candida albicans 159.95; assay type: functional; procedure, shortened: as §3
# Candida albicans [39] = test: Minimum inhibitory concentration required to inhibit 80% inoculum of Candida albicans A39; assay type: functional; procedure, shortened: as §3
# Cryptococcus neoformans [40] = test: Minimum inhibitory concentration required to inhibit 100% inoculum of Cryptococcus neoformans H99; assay type: functional
# Candida albicans [41] = test: Minimum inhibitory concentration required to inhibit 100% inoculum of Candida albicans 116.98; assay type: functional
# Candida albicans [42] = test: Minimum inhibitory concentration required to inhibit 100% inoculum of Candida albicans 117.00; assay type: functional
# Candida albicans [43] = test: Minimum inhibitory concentration required to inhibit 100% inoculum of Candida albicans 126.97; assay type: functional
# Candida albicans [44] = test: Minimum inhibitory concentration required to inhibit 100% inoculum of Candida albicans 149.97; assay type: functional
# Candida albicans [45] = test: Minimum inhibitory concentration required to inhibit 100% inoculum of Candida albicans 156.97; assay type: functional
# Candida albicans [46] = test: Minimum inhibitory concentration required to inhibit 100% inoculum of Candida albicans 159.95; assay type: functional
# Candida albicans [47] = test: Minimum inhibitory concentration required to inhibit 100% inoculum of Candida albicans A39; assay type: functional
# Candida albicans [48] = test: Minimum inhibitory concentration required to inhibit 80% inoculum of Candida albicans 116.98; assay type: functional; procedure, shortened: as §3
# Candida albicans [49] = test: Minimum inhibitory concentration required to inhibit 80% inoculum of Candida albicans 117.00; assay type: functional; procedure, shortened: as §3
# Candida albicans [50] = test: Minimum inhibitory concentration required to inhibit 80% inoculum of Candida albicans 126.97; assay type: functional; procedure, shortened: as §3
# Cryptococcus neoformans [51] = test: Minimum fungicidal concentration against Cryptococcus neoformans H99; assay type: functional; procedure, shortened: as §2
# Fusarium solani [52] = test: Minimum fungicidal concentration against Fusarium solani 152.89; assay type: functional; procedure, shortened: as §1
# Fusarium solani [53] = test: Minimum inhibitory concentration required to inhibit 100% inoculum of Fusarium solani 152.89; assay type: functional
# Fusarium solani [54] = test: Minimum inhibitory concentration required to inhibit 80% inoculum of Fusarium solani 152.89; assay type: functional
# Procedure, shortened: (§4)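 Mould broth macrodilution, drug dilutions 100 to 0.09 µg/mL, in RPMI 1640 buffered at pH 7.0 with 0.165 M MOPS. Isolates are grown on Sabouraud dextrose agar at 30 °C for 4-14 days. Conidia are harvested in 0.85% NaCl/0.05% Tween 80, counted by hemocytometer, and diluted to 0.5 × 10³ to 2.5 × 10³ CFU/mL. Cultures incubated at 30 °C for 48-72 h until the control grows. MIC80 read visually against the growth control.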
# [55] = system: Mycobacterium tuberculosis; test: In vitro minimum inhibitory concentration required to inhibit Mycobacterium tuberculosis; assay type: functional
# Procedure, shortened: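 M. tuberculosis H37Rv grown in BACTEC 12B medium; fluorometric broth microdilution (Microplate Alamar Blue Assay). […] MIC = lowest concentration reducing relative fluorescence units by ≥90% relative to control culture. Testing done by TAACF.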
# Rhizopus arrhizus [56] = test: Minimum inhibitory concentration required to inhibit 100% inoculum of Rhizopus arrhizus 117.89; assay type: functional
# Rhizopus arrhizus [57] = test: Minimum inhibitory concentration required to inhibit 80% inoculum of Rhizopus arrhizus 117.89; assay type: functional; procedure, shortened: as §4
# Rhizopus arrhizus [58] = test: Minimum fungicidal concentration against Rhizopus arrhizus 117.89; assay type: functional; procedure, shortened: as §1
# Cryptococcus neoformans [59] = test: Minimum inhibitory concentration required to inhibit 80% inoculum of Cryptococcus neoformans H99; assay type: functional
# Procedure, shortened: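 Broth macrodilution following NCCLS M27-T, drug dilutions 100 to 0.09 µg/mL, in RPMI 1640 with glutamine, no bicarbonate, MOPS 0.165 M, pH 7.0. Inoculum grown at 35 °C, 0.5 × 10³ to 2.5 × 10³ CFU/mL, incubated at 35 °C and interpreted at […]. MIC80 is the lowest concentration with turbidity […] of the growth control.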
# Nucleic Acid [60] = system: Nucleic Acid
# Nucleic Acid [61] = system: Nucleic Acid; remark: listed apart in the source
structure (smiles),measurement,setting,value
Cc1ccc(C(=N)Nc2ccc(-c3ccc(-c4ccc(NC(=N)c5ccc(C)cn5)cc4C)o3)c(C)c2)nc1,MFC,Aspergillus fumigatus [1],> 100 µg/mL
same,MIC,Aspergillus fumigatus [2],10 µg/mL
same,MIC,Aspergillus fumigatus [3],50 µg/mL
same,MIC,Aspergillus fumigatus [4],50 µg/mL
same,MIC,Aspergillus fumigatus [5],50 µg/mL
same,MIC,Aspergillus fumigatus [6],50 µg/mL
same,MIC,Aspergillus fumigatus [7],50 µg/mL
same,MIC,Aspergillus fumigatus [8],3.12 µg/mL
same,MIC,Aspergillus fumigatus [9],3.12 µg/mL
same,MIC,Aspergillus fumigatus [10],50 µg/mL
same,MIC,Aspergillus fumigatus [11],10 µg/mL
same,MIC,Aspergillus fumigatus [12],3.12 µg/mL
same,MFC,Aspergillus fumigatus [13],> 100 µg/mL
same,MFC,Aspergillus fumigatus [14],> 100 µg/mL
same,MFC,Aspergillus flavus [15],> 100 µg/mL
same,MFC,Aspergillus flavus [16],> 100 µg/mL
same,MFC,Aspergillus flavus [17],> 100 µg/mL
same,MFC,Aspergillus fumigatus [18],> 100 µg/mL
same,MFC,Aspergillus fumigatus [19],> 100 µg/mL
same,MFC,Aspergillus fumigatus [20],> 100 µg/mL
same,MIC,Aspergillus flavus [21],50 µg/mL
same,MIC,Aspergillus flavus [22],50 µg/mL
same,MIC,Aspergillus flavus [23],6.25 µg/mL
same,MIC,Aspergillus flavus [24],3.12 µg/mL
same,MIC,Aspergillus flavus [25],3.12 µg/mL
same,MIC,Aspergillus flavus [26],3.12 µg/mL
same,MFC,Candida albicans [27],10 µg/mL
same,MIC,Candida albicans [28],≤ 1 µg/mL
same,MFC,Candida albicans [29],3.12 µg/mL
same,MFC,Candida albicans [30],6.25 µg/mL
same,MFC,Candida albicans [31],> 100 µg/mL
same,MFC,Candida albicans [32],3.12 µg/mL
same,MFC,Candida albicans [33],25 µg/mL
same,MFC,Candida albicans [34],> 100 µg/mL
same,MFC,Candida albicans [35],25 µg/mL
same,MIC,Candida albicans [36],0.78 µg/mL
same,MIC,Candida albicans [37],1.56 µg/mL
same,MIC,Candida albicans [38],0.79 µg/mL
same,MIC,Candida albicans [39],1.56 µg/mL
same,MIC,Cryptococcus neoformans [40],1.56 µg/mL
same,MIC,Candida albicans [41],1.56 µg/mL
same,MIC,Candida albicans [42],3.12 µg/mL
same,MIC,Candida albicans [43],3.12 µg/mL
same,MIC,Candida albicans [44],1.56 µg/mL
same,MIC,Candida albicans [45],3.15 µg/mL
same,MIC,Candida albicans [46],1.58 µg/mL
same,MIC,Candida albicans [47],1.56 µg/mL
same,MIC,Candida albicans [48],1.56 µg/mL
same,MIC,Candida albicans [49],0.78 µg/mL
same,MIC,Candida albicans [50],1.56 µg/mL
same,MFC,Cryptococcus neoformans [51],> 100 µg/mL
same,MFC,Fusarium solani [52],50 µg/mL
same,MIC,Fusarium solani [53],50 µg/mL
same,MIC,Fusarium solani [54],3.12 µg/mL
same,MIC,[55],2 µg/mL
same,MIC,Rhizopus arrhizus [56],1.56 µg/mL
same,MIC,Rhizopus arrhizus [57],0.78 µg/mL
same,MFC,Rhizopus arrhizus [58],1.56 µg/mL
same,MIC,Cryptococcus neoformans [59],1.56 µg/mL
same,ΔTm,Nucleic Acid [60],24.3
same,ΔTm,Nucleic Acid [61],10.8
Cl.Cl.N=C(N)Nc1ccc(-c2ccc(-c3ccc(NC(=N)N)cc3Cl)o2)c(Cl)c1,MFC,Aspergillus fumigatus [1],100 µg/mL
same,MIC,Aspergillus fumigatus [2],100 µg/mL
same,MFC,Candida albicans [27],100 µg/mL
same,MIC,Candida albicans [28],10 µg/mL
same,MIC,[55],4 µg/mL
same,ΔTm,Nucleic Acid [60],26.1
same,ΔTm,Nucleic Acid [61],4.7
N=C(Nc1ccc(-c2ccc(-c3ccc(NC(=N)c4ccccn4)cc3)o2)cc1)c1ccccn1,MIC,[55],1.56 µg/mL
same,ΔTm,Nucleic Acid [60],19.6
same,ΔTm,Nucleic Acid [61],7.5
